Results taken from ChEMBL document CHEMBL1151235, “Bromophenol derivatives from the red alga Rhodomela confervoides” (J Nat Prod, 2004).

Columns and labels:
Escherichia coli = assay: Antimicrobial activity against Escherichia coli; format: functional
Method in brief: (§1)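 Whole-organism tests on S. aureus, E. coli and the yeast C. albicans. Potency reported as MIC50 in μg/mL.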

BGC-823 = assay: Cytotoxicity against human BGC823 cells by MTT assay; format: functional, cell-based
Method in brief: (§2)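 Panel of human tumour lines: A549 lung adenocarcinoma, BGC-823 stomach cancer, MCF-7 breast cancer, Bel7402 hepatoma and HCT-8 colon cancer. Activity reported as IC50 in μg/mL.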

HCT-8 = assay: Cytotoxicity against human HCT8 cells by MTT assay; format: functional, cell-based; method in brief: as §2
Bel-7402 = assay: Cytotoxicity against human Bel7402 cells by MTT assay; format: functional, cell-based; method in brief: as §2
A549 = assay: Cytotoxicity against human A549 cells by MTT assay; format: functional, cell-based; method in brief: as §2
Staphylococcus aureus = assay: Antimicrobial activity against Staphylococcus aureus; format: functional; method in brief: as §1
MCF7 = assay: Cytotoxicity against human MCF7 cells by MTT assay; format: functional, cell-based; method in brief: as §2
Candida albicans = assay: Antimicrobial activity against Candida albicans; format: functional; method in brief: as §1

SMILES: COc1c(O)cc(C(=O)O)cc1Br
- MIC (Escherichia coli): > 100 µg/mL
- IC50 (BGC-823): > 10 µg/mL
- IC50 (HCT-8): > 10 µg/mL
- IC50 (Bel-7402): > 10 µg/mL
- IC50 (A549): > 10 µg/mL
- MIC (Staphylococcus aureus): > 100 µg/mL
- IC50 (MCF7): > 10 µg/mL
- MIC (Candida albicans): > 100 µg/mL

SMILES: C[S+]([O-])Cc1cc(O)c(O)c(Br)c1Br (configuration not stated)
- MIC (Escherichia coli): > 100 µg/mL
- IC50 (BGC-823): > 10 µg/mL
- IC50 (HCT-8): > 10 µg/mL
- IC50 (Bel-7402): > 10 µg/mL
- IC50 (A549): > 10 µg/mL
- MIC (Staphylococcus aureus): > 100 µg/mL
- IC50 (MCF7): > 10 µg/mL
- MIC (Candida albicans): > 100 µg/mL

SMILES: COC(=O)C(Cc1cc(O)c(O)c(Br)c1Br)c1cc(O)c(OC)c(Br)c1 (configuration not stated)
- IC50 (BGC-823): > 10 µg/mL
- IC50 (HCT-8): > 10 µg/mL
- IC50 (Bel-7402): > 10 µg/mL
- IC50 (A549): > 10 µg/mL
- IC50 (MCF7): > 10 µg/mL

SMILES: COc1c(O)cc(C(Cc2cc(O)c(O)c(Br)c2Br)C(=O)O)cc1Br (configuration not stated)
- MIC (Escherichia coli): > 100 µg/mL
- IC50 (BGC-823): > 10 µg/mL
- IC50 (HCT-8): > 10 µg/mL
- IC50 (Bel-7402): > 10 µg/mL
- IC50 (A549): > 10 µg/mL
- MIC (Staphylococcus aureus): > 100 µg/mL
- IC50 (MCF7): > 10 µg/mL
- MIC (Candida albicans): > 100 µg/mL

SMILES: COC(=O)Cc1cc(O)c(OC)c(Br)c1
- MIC (Escherichia coli): > 100 µg/mL
- IC50 (BGC-823): > 10 µg/mL
- IC50 (HCT-8): > 10 µg/mL
- IC50 (Bel-7402): > 10 µg/mL
- IC50 (A549): > 10 µg/mL
- MIC (Staphylococcus aureus): > 100 µg/mL
- IC50 (MCF7): > 10 µg/mL
- MIC (Candida albicans): > 100 µg/mL

SMILES: CC(=O)/C=C/c1cc(O)c(O)c(Br)c1Br
- IC50 (BGC-823): > 10 µg/mL
- IC50 (HCT-8): > 10 µg/mL
- IC50 (Bel-7402): > 10 µg/mL
- IC50 (A549): > 10 µg/mL
- IC50 (MCF7): > 10 µg/mL
